The record followed here is PubChem BioAssay.

Structures are written as SMILES. Unmarked numbers belong to inactive results. Active and inactive are the calls of the source.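 Rule for the calls, unless noted: active = viability at or under a set limit in both replicates, limit being median viability minus 3 SD (cut at about 48% in these data, passing the limit was not always enough); inconclusive = at or under the limit in just one replicate; inactive = at or above the limit in both replicates.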

For orientation: viability means a read-out of living cells in per cent, often relative to untreated cells.

One experiment in a line: HUVEC growth inhibition – cell-based, human, primary screen (AID 575;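 active = viability at or below 30% in both replicate assays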;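 note: 100% = median of untreated cell wells with 0.1% DMSO on each plate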). The conditions noted are these: HUVEC proliferation, CellTiter-Glo luminescence, 72 h; at 10 µM; active compounds read low. The method, boiled down: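 Assay system: primary human umbilical vein endothelial cells / Buffer or medium: endothelial basal medium with 2% FBS plus growth supplements / Compound dosing: one dose, 10 µM final, 0.1% DMSO / Timing: 72 h treatment at 37 °C / Signal: CTG luminescence / Benchmarks: 32 DMSO-only cell-control wells (high), 32 MePR drug-control wells (low) per plate / Plate: collagen-coated 384-well format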
In general terms: ATP-based viability assays read luminescence as a measure of living cells.
With `Cc1ccc(C)c(SCC(=O)Nc2nnc(-c3ccccc3)o2)c1`, the viability was 48.4%.
Same read-out and setting: next, `Cc1ccccc1CN1CCN(C(=O)c2cccc(F)c2)CC1`: 94.7%.
For the compound `Cc1cc(NCCCn2ccnc2)n2c(nc3ccccc32)c1C#N`, the viability is 94%.
Still for that read-out and setting: next, `CCOC(=O)C1CCN(C(=O)CN(Cc2ccccc2)S(C)(=O)=O)CC1`: 112%; `COc1ccc(CCNC(=O)c2nc3ncccn3n2)cc1OC`: 113%.
The same measure, in the same setting: to `CCOC(=O)N1CCN(C(=O)Nc2ccc(Cl)cc2)CC1` belongs 97.7%.
Regarding `O=C(CN1C(=O)COc2ccccc21)NCCCN1CCN(Cc2ccccc2)CC1`, the viability was 98.5%.
Still for that read-out and setting: next, `O=C(O)C1CC(=O)N(c2ccc(OCc3c(F)cccc3Cl)cc2)C1` (configuration not stated): 105%; `COC(=O)C1(C(=O)OC)Sc2ccccc2C1=O`: 87.2%; `CCOc1ccccc1OCCn1nnc2ccccc21`: 101%.
Still for that read-out and setting: to `Cc1nn(-c2ccccc2)c(Cl)c1C1C(C#N)=C(N)OC2=C1C(=O)CC(C)(C)C2` (configuration not stated) belongs 49.1%; to `Cc1cccc2cc(CN(Cc3nnnn3Cc3ccco3)C3CCCC3)c3nnnn3c12`, 86.8%; to `COc1ccc(S(=O)(=O)NCc2ccco2)cc1-c1nnc2c3ccccc3c(C)nn12`, 88.1%.
Still for that read-out and setting: next, `O=S(=O)(c1ccccc1)N1CCSC1c1ccco1` (configuration not stated): 83.6%; `CCNc1ccc2c(Cl)cc(=O)oc2c1`: 68.2%.
On to `COc1ccccc1-c1ccc(Nc2cccc(C(C)=O)c2)nn1`, for which the viability is 55.8%.
Same read-out and setting: next, `O=C(NC1CCCCC1)C(c1ccc(Cl)cc1)N(C(=O)c1cnccn1)c1ccc2c(c1)OCO2` (configuration not stated): 80.4%; `COC(=O)CN(c1ccc2c(c1)OCO2)S(C)(=O)=O`: 102%; `CCS(=O)(=O)c1nc2ccccc2n1CC(=O)N1CCOCC1`: 95.4%.
`Cc1onc(-c2c(Cl)cccc2Cl)c1C(=O)NCCCN1CCOCC1`: the viability was 108%.
Same read-out and setting: to `O=C(NCCc1ccccc1)c1cc(-c2ccco2)on1` belongs 81.3%.
For `Cn1nc(-c2ccc(C(=O)N3CCN(c4ccccc4)CC3)cc2)c2ccccc2c1=O`, the viability is 71.2%.
The same measure, in the same setting: next, `CCCn1c(SCC(=O)NCc2ccco2)nc2c1c(=O)n(C)c(=O)n2C`: 87.6%; `CC(=O)N1CCN(S(=O)(=O)c2ccc(S(=O)(=O)NCC(C)C)cc2)CC1`: 111%; `COC(=O)c1ccccc1NC(=O)c1noc2c1CC(C(C)(C)C)CC2` (configuration not stated): 112%.
Consider `COC(=O)CN1C(=O)C2(C(C#N)=C(N)Oc3c2c(C)nn3-c2ccccc2)c2ccccc21` (configuration not stated), for which the viability is 69.8%.
Still for that read-out and setting: next, `Cc1ccc(OCc2nnc(SCC(=O)Nc3ccc4c(c3)OCO4)n2C)cc1`: 91.2%.
Still for that read-out and setting: next, `CN(C(=O)c1c(Cl)nc2sccn12)C1CCCCC1`: 106%; `CCCN(CCC)CCCNS(=O)(=O)c1ccc2c(c1)oc(=O)n2C`: 92.2%.
The same measure, in the same setting: next, `CC(C)NC(=O)NC(=O)COc1cccc2c1OC(C)(C)C2`: 97.1%.
Turning to `Cc1ccc(S(=O)(=O)N(C)CC(=O)NC2CC(C)(C)NC(C)(C)C2)cc1`, the viability is 93.1%.
For `CC1Cc2ccccc2N1C(=O)Cc1cccs1` (configuration not stated), the viability is 84.8%.
On the same count and under the same terms, next, `COc1ccc(-c2coc3c(CN4CCCCC4)c(O)c(CN4CCCCC4)c(O)c3c2=O)cc1`: 76.7%; `CSc1cccc(NC(=O)CN(C)S(=O)(=O)c2ccccc2)c1`: 74.9%; `O=C(NCCN1CCCC1)C1COc2ccccc2O1` (configuration not stated): 105%.
Consider `COc1ccc(C)cc1NC(=O)CCN1CCCC1`, for which the viability was 105%.

Another experiment in a line: growth inhibitors of H69AR lung tumor, primary screen, human, duplicate replicates (AID 580).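 Note: 100% = mean luminescence of untreated wells and 0% = no signal.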 The conditions noted are these: H69AR lung tumor cells viability, ATP luminescence, 72 h; at 10 µM; active compounds read low.
For the compound `Cc1ccc(C)c(SCC(=O)Nc2nnc(-c3ccccc3)o2)c1`, the viability is 74.9%.
On the same count and under the same terms, to `Cc1ccccc1CN1CCN(C(=O)c2cccc(F)c2)CC1` belongs 101%; to `Cc1cc(NCCCn2ccnc2)n2c(nc3ccccc32)c1C#N`, 100%; to `CCOC(=O)C1CCN(C(=O)CN(Cc2ccccc2)S(C)(=O)=O)CC1`, 92.1%.
As for `COc1ccc(CCNC(=O)c2nc3ncccn3n2)cc1OC`, the viability is 102%.
Same read-out and setting: next, `CCOC(=O)N1CCN(C(=O)Nc2ccc(Cl)cc2)CC1`: 98.3%; `O=C(CN1C(=O)COc2ccccc21)NCCCN1CCN(Cc2ccccc2)CC1`: 87.3%.
Take `O=C(O)C1CC(=O)N(c2ccc(OCc3c(F)cccc3Cl)cc2)C1` (configuration not stated): the viability is 105%.
On the same count and under the same terms, to `COC(=O)C1(C(=O)OC)Sc2ccccc2C1=O` belongs 101%; to `CCOc1ccccc1OCCn1nnc2ccccc21`, 98.7%; to `Cc1nn(-c2ccccc2)c(Cl)c1C1C(C#N)=C(N)OC2=C1C(=O)CC(C)(C)C2` (configuration not stated), 12.2% (active).
Turning to `Cc1cccc2cc(CN(Cc3nnnn3Cc3ccco3)C3CCCC3)c3nnnn3c12`, the viability is 85.6%.
Turning to `COc1ccc(S(=O)(=O)NCc2ccco2)cc1-c1nnc2c3ccccc3c(C)nn12`, the viability is 83.9%.
The same measure, in the same setting: next, `O=S(=O)(c1ccccc1)N1CCSC1c1ccco1` (configuration not stated): 72.2%.
On the same count and under the same terms, next, `CCNc1ccc2c(Cl)cc(=O)oc2c1`: 79.8%.
Regarding `COc1ccccc1-c1ccc(Nc2cccc(C(C)=O)c2)nn1`, the viability is 71.6%.
The same measure, in the same setting: next, `O=C(NC1CCCCC1)C(c1ccc(Cl)cc1)N(C(=O)c1cnccn1)c1ccc2c(c1)OCO2` (configuration not stated): 80.2%.
On the same count and under the same terms, next, `COC(=O)CN(c1ccc2c(c1)OCO2)S(C)(=O)=O`: 110%.
On to `CCS(=O)(=O)c1nc2ccccc2n1CC(=O)N1CCOCC1`, for which the viability is 91%.
On to `Cc1onc(-c2c(Cl)cccc2Cl)c1C(=O)NCCCN1CCOCC1`, for which the viability is 100%.
With `O=C(NCCc1ccccc1)c1cc(-c2ccco2)on1`, the viability is 88.6%.
Same read-out and setting: to `Cn1nc(-c2ccc(C(=O)N3CCN(c4ccccc4)CC3)cc2)c2ccccc2c1=O` belongs 92.4%; to `CCCn1c(SCC(=O)NCc2ccco2)nc2c1c(=O)n(C)c(=O)n2C`, 94.4%; to `CC(=O)N1CCN(S(=O)(=O)c2ccc(S(=O)(=O)NCC(C)C)cc2)CC1`, 88.5%.
The same measure, in the same setting: next, `COC(=O)c1ccccc1NC(=O)c1noc2c1CC(C(C)(C)C)CC2` (configuration not stated): 107%; `COC(=O)CN1C(=O)C2(C(C#N)=C(N)Oc3c2c(C)nn3-c2ccccc2)c2ccccc21` (configuration not stated): 67.8%.
For `Cc1ccc(OCc2nnc(SCC(=O)Nc3ccc4c(c3)OCO4)n2C)cc1`, the viability is 76.9%.
The same measure, in the same setting: next, `CN(C(=O)c1c(Cl)nc2sccn12)C1CCCCC1`: 93.9%; `CCCN(CCC)CCCNS(=O)(=O)c1ccc2c(c1)oc(=O)n2C`: 94.7%.
On the same count and under the same terms, next, `CC(C)NC(=O)NC(=O)COc1cccc2c1OC(C)(C)C2`: 105%; `Cc1ccc(S(=O)(=O)N(C)CC(=O)NC2CC(C)(C)NC(C)(C)C2)cc1`: 96.2%; `CC1Cc2ccccc2N1C(=O)Cc1cccs1` (configuration not stated): 108%.
With `COc1ccc(-c2coc3c(CN4CCCCC4)c(O)c(CN4CCCCC4)c(O)c3c2=O)cc1`, the viability is 1.48% (active).
Consider `CSc1cccc(NC(=O)CN(C)S(=O)(=O)c2ccccc2)c1`, for which the viability was 95.1%.
Turning to `O=C(NCCN1CCCC1)C1COc2ccccc2O1` (configuration not stated), the viability was 95.7%.
The same measure, in the same setting: next, `COc1ccc(C)cc1NC(=O)CCN1CCCC1`: 97.5%.
